Only some compounds are listed: those with a hit (about 1.7% of all), similar ones and a draw of the others.
Myeloid diff 2: myeloid differentiation induction; calls only at 10 µM; 360,000 compounds, 1% hits; ER-HoxA9 myeloid progenitors, lysozyme-GFP differentiation, flow cytometry;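 active = normalized GFP-positive differentiation at or above the plate's own cutoff, the solvent-only control mean plus 3 SD; inconclusive = no clear call, values can overlap the other calls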;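 also: cells exposed to compound for four days before flow analysis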
DSG3 Ab inh: inhibitors of pemphigus antibody binding to human desmoglein-3; binding (percent of control), % at 10 µM; 310,000 compounds, 0.48% hits; DSG3-coupled beads, scFv-anti-DSG3-GFP binding, flow cytometry; hits give low values; AID 588358; P32926;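 active = binding more than 3 SD below its plate's average and above zero; inconclusive = below that plate limit but binding exactly zero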;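 also: hits lower antibody fragment binding to DSG3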
Target sequence (P32926 whole entry, looked up, the tested form may be a part): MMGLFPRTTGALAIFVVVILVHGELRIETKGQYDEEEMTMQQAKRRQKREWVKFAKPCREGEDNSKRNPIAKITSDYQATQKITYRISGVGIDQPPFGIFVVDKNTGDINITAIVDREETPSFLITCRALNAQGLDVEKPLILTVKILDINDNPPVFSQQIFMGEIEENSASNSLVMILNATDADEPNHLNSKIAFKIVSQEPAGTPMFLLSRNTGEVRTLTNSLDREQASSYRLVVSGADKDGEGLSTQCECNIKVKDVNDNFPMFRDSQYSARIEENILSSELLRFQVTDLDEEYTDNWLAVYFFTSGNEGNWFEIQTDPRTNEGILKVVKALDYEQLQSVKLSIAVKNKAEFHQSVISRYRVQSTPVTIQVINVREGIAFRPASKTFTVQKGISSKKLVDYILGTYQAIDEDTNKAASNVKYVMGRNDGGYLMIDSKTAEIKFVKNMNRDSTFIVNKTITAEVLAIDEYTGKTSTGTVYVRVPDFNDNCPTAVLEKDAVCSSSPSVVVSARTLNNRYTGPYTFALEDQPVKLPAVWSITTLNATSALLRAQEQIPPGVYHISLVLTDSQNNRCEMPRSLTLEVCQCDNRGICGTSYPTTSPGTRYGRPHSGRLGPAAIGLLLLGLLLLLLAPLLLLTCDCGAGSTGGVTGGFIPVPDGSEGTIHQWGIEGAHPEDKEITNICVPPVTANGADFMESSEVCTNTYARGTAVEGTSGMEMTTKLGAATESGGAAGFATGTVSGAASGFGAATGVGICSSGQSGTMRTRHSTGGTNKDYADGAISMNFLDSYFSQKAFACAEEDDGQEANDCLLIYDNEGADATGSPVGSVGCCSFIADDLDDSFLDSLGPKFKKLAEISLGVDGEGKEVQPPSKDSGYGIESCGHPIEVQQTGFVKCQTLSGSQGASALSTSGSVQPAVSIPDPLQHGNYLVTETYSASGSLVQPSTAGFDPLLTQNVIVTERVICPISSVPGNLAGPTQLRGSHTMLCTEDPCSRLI
T cell modulator: modulates CD8 T cell binding to vesicles; 2C CD8+ T cell-vesicle binding, flow cytometry; hits give low values; response (vesicle binding), % at 7 µM; 330,000 compounds, 0.068% hits; AID 2052;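 active = response, share of CD8 T cells binding vesicles, and their 90th percentile fluorescence all below set limits, cut at about 80% in these data, passing the limit was not always enough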;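 also: values below 100% mean blocked vesicle binding to the CD8+ T cells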
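Read-out – percent CD8+ FL2 mean versus row control · System – murine 2C transgenic CD8+ T lymphocytes · Times – 1.5 h cell–vesicle binding at 37 °C, then 20 min icy labelling · Control set – naked vesicles low, QL9 vesicles with vehicle high · Detection – cytometric PE anti-B7-1 and Alexa647 anti-CD8 signals after 1% paraformaldehyde fixation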
Vif imaging: blocks HIV Vif function | 340,000 compounds, 0.35% hits | inhibition, % at 7.49 µM | HEK293T cells, Vif self-association by quenched fluorescence, imaging, 24 h | AID 602346; in the data active = inhibition above about 50%, passing the limit was not always enough; inconclusive = no clear call, values can overlap the other calls; inactive = below about 31%
Numbers stand for hits; - = inactive; ? = inconclusive; . = not tested or not shown; + = active, no number; ! = not active in a repeat.

SMILES | Myeloid diff 2 | DSG3 Ab inh | T cell modulator | Vif imaging
CC(C)CC(=O)NC(=S)Nc1ccc(N2CCOCC2)cc1 | + | - | - | -
O=C(c1cccs1)N1CCN(S(=O)(=O)c2cccc(Cl)c2Cl)CC1 | - | - | . | -
C#CCN1C(=O)S/C(=C/C=C/c2ccc(N(C)C)cc2)C1=O | - | - | - | 87
O=C(COC(=O)c1cc(S(=O)(=O)N2CCOCC2)ccc1O)NCc1ccc2c(c1)OCO2 | - | - | . | -
COc1ccc(CN2C(=O)C(CC(=O)NC(c3ccccc3)c3ccccc3)CC(C(=O)N(C(C)C)C(C)C)=C2C)cc1 (configuration not stated) | - | - | . | -
C[N+](C)(C)CC(O)CC(=O)O (configuration not stated) | - | - | - | 116
COCC(=O)N1CCC2CC1c1c(-c3ccc(C(F)(F)F)cc3)cccc12 (configuration not stated) | - | - | . | .
COc1cc2c(cc1OC)CN(c1nc(CN3CCOCC3)nc3sc4c(c13)CCCC4)CC2 | + | . | - | -
COC(=O)CNc1nc(Cl)nc(Nc2ccc(Cl)cc2)n1 | - | 75.5 | - | -
Cn1nccc1-c1ccc(C(=O)NCc2ccc(Cl)cc2)c2occc12 | - | . | . | -
COc1ccc(-c2cc(NC(C)=O)c3ncc(-c4ccc(OC)c(OC)c4)n3c2)cc1OC | - | . | . | .
CN1OC[C@@H]2CN(C(=O)CCc3ccccc3)[C@H](c3cccc(-c4ccccc4)c3)C[C@@H]21 | - | - | . | -
COc1cc(NC(=O)[C@H]2O[C@@H](n3cnc4c(N)ncnc43)[C@H](O)[C@@H]2O)cc(OC)c1OC | - | . | . | -
CCNC(=O)C1(C)CCCN1Cc1c(F)cccc1F (configuration not stated) | - | . | . | -
OC[C@@H]1CN(Cc2ccc(-c3ccccc3)cc2)C[C@H](n2cnc3c(N4CCOCC4)ncnc32)O1 | - | . | . | -
O=C(COc1ccc(Cl)cc1)NCCS(=O)(=O)N1CCN(c2ccccc2F)CC1 | - | . | - | -
CCCCNC(=O)CCC(=O)Nc1ccc2nc(N3CCCCC3)cc(C)c2c1 | + | - | - | -
COCCNC(=O)C[C@H]1C[C@H]2c3cc(NS(=O)(=O)c4ccc(F)cc4)ccc3O[C@H]2[C@H](CO)O1 | - | . | . | -
Fc1ccccc1CNc1ccc(Cl)c(Cl)c1 | - | - | - | 54.5
COc1cccc(OCCNC(=O)c2ccc(C)cc2)c1 | + | - | - | -
CC(C)NC(=O)c1csc(COCCO)n1 | - | . | . | .
CN(CCc1ccccc1)C(C(=O)Nc1ccc2c(c1)OCCO2)C1CC1 (configuration not stated) | - | . | . | .
COc1ccc2cc(C#N)c(NC(C)C)nc2c1 | - | - | - | -
Cc1cccc(N2CCN(C(=O)c3cc4c(=O)n(C)c5ccccc5c4n3C)CC2)c1C | + | - | - | -
O=C1N=C(N2CCCC2)S/C1=C\c1ccccc1 | + | . | - | .
SMILES | Myeloid diff 2 | DSG3 Ab inh | T cell modulator | Vif imaging
O=c1c(Cl)c2oc3ccccc3nc-2c2ccccc12 | + | - | - | -
Cc1ccc(S(=O)(=O)Nc2cc(Cl)c(O)cc2C)cc1 | - | - | - | -
CCCCn1c(SCC(=O)N(C)C2CCS(=O)(=O)C2)nc2cc(S(N)(=O)=O)ccc21 (configuration not stated) | - | - | - | -
COC(=O)Cc1[nH]nc2c1C1(C(=O)N(Cc3ccccc3)c3ccccc31)C(C#N)=C(N)O2 (configuration not stated) | ? | - | - | -
Cc1ccc(-c2cc(-c3ccc(F)cc3)c(C#N)c(N)n2)o1 | + | - | - | -
COc1cc(/C=C/C(=O)O)ccc1S(=O)(=O)N1CCCc2ccccc21 | - | - | - | 96.2
O=S(=O)(c1ccc(Cl)cc1)N1CCC(O)(c2cccnc2)CC1 | - | - | 0.0 | -
CCOc1ccc(N=C(C)c2ccccc2O)cc1 | + | - | - | -
Cc1ccc2c(n1)sc1c(-c3ccc(Br)cc3)c(C#N)c(N)nc12 | - | 74 | - | .
CC1(C(=O)NCc2ccccc2)CN(S(C)(=O)=O)CC(=O)N1CCc1ccc(O)cc1 (configuration not stated) | - | . | . | .
CC(=O)c1ccc(OCC(=O)NC2CCCN(Cc3ccccc3F)C2)cc1 (configuration not stated) | + | - | . | -
O=C(COC(=O)c1ccc(S(=O)(=O)N2CCCCCC2)cc1)NCc1ccc(F)cc1 | - | - | . | -
OCCN1CCN(CC(O)COc2ccc(C34CC5CC(CC(C5)C3)C4)cc2)CC1 (configuration not stated) | + | - | - | -
CC(C)NC1CCC(Nc2ccnc3cc(Cl)ccc23)CC1 (configuration not stated) | + | - | . | -
CN(C)C(CNC(=O)c1ccc(NC(=O)CC#N)cc1)c1ccccc1 (configuration not stated) | . | - | - | -
COCCOCC(=O)Nc1ccc(S(=O)(=O)Nc2cc(C)nc(C)n2)cc1 | + | - | - | -
N#Cc1cc2nc(O)c(O)nc2cc1[N+](=O)[O-] | - | - | - | 51.1
COc1ccccc1OCC(=O)Nc1sc2c(c1C(=O)NCC1CCCO1)CCC2 (configuration not stated) | + | - | . | .
COc1ccc(C2/C=C\CC(NC(=O)OCC3c4ccccc4-c4ccccc43)CC(=O)N2Cc2ccccc2F)cc1 (configuration not stated) | - | 83 | . | -
Cn1c(C(=O)N2CCCC2)cc2c(=O)n(C)c3ccccc3c21 | - | - | . | -
COc1ccc2nc3ccccc3nc2c1NC(=O)c1ccc(Cl)cc1 | - | - | - | 106
COc1ccc(NC(=S)N(CCCN2CCCC2)Cc2cccn2Cc2ccc(Cl)cc2)cc1Cl | - | - | - | -
Cc1ccsc1C(=O)N1CCCC1(C)C(=O)NCC(C)C (configuration not stated) | - | . | . | -
CCCCNC(=O)C(C)N(CCN(C)C)C(=O)CCCN1C(=O)NC(c2ccc([N+](=O)[O-])cc2)C(C(=O)OCc2ccccc2)=C1C (configuration not stated) | + | - | . | -
OC(Cc1ccccc1)c1ncc(-c2ccc(Cl)cc2)[nH]1 (configuration not stated) | - | . | . | -
SMILES | Myeloid diff 2 | DSG3 Ab inh | T cell modulator | Vif imaging
Cc1ccccc1Nc1c(C)c(C)nc2ncnn12 | - | - | - | 143
N#Cc1c(NC(=O)c2ccccc2Cl)n(Cc2ccccc2)c2nc3ccccc3nc12 | + | - | - | -
COc1ccc(CCNC(=O)Cn2nnc(-c3cccs3)n2)cc1OC | - | - | - | -
Cc1ccc(S(=O)(=O)Nc2cc(C(C)C)c(O)cc2C)cc1 | + | - | - | -
Cc1cnc(C2OCCO2)c2cccc(N)c12 | - | - | . | .
COc1ccc2cc(C#N)c(N3CCOCC3)nc2c1 | + | - | - | -
COc1ccc2nc(NC(=O)c3sc4nc(C)cc(C)c4c3N)sc2c1 | - | 74 | - | -
Cc1ccc(N(C(=O)c2csnn2)C(C(=O)NC2CCCC2)c2ccccn2)cc1 (configuration not stated) | - | - | - | 56
Cc1c(N=C2N=C(NC(=O)NC(C)(C)C)c3ccccc32)c(=O)n(-c2ccccc2)n1C | - | - | 31.6 | -
CNC(=O)c1ccc(NC(=O)CC23CC4CC(CC(C4)C2)C3)cc1 | - | - | - | -
